Compounds with a hit are over-represented: about 3.7% of the library has one in this group of screens.
KCNQ1 inh: blocks the human KCNQ1 potassium channel; AID 2642; actives 1.3% (n = 310,000); P51787; CHO-K1 KCNQ1, FluxOR thallium flux fluorescence; stronger effect = higher value; B-score at 10 µM;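 active = compounds whose thallium flux B-score, printed positive for inhibition, exceeds three library SD while starting fluorescence stays within three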;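 also: channel opened by potassium depolarization with thallium stimulus after 20 min compound exposure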
KCNQ1 pot: potentiates or activates the human KCNQ1 potassium channel; CHO-K1 KCNQ1, thallium flux FluxOR fluorescence; stronger effect = higher value; B-score at 10 µM; actives 0.35% (n = 310,000); AID 2648;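 active = fluorescence ratio B-score, a plate-corrected score, at least three library SD, with initial intensity B-score within 5 SD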
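Material: CHO-K1 cells stably expressing KCNQ1. Medium: assay buffer for compound exposure, DMSO matched across wells. Reagent: K+/Tl+ depolarizing stimulus. Compound dosing: single-concentration screen. Times: 37 °C overnight plating, 90-min dark dye load, 20-min compound pretreatment. Technique: FluxOR Tl+ flux fluorescence.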
KCNK3 block: human KCNK3 channel inhibition, primary screen; O14649; CHO-KCNK3 thallium flux, FluxOR fluorescence; stronger effect = lower value; B-score at 10 µM; actives 0.84% (n = 340,000); AID 602410;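 active = B-score under library mean minus 4 SD, starting fluorescence ratio at most library mean plus 5 SD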;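 also: more negative B-score means stronger inhibition of thallium flux through KCNK3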
Target sequence (O14649 whole entry, looked up): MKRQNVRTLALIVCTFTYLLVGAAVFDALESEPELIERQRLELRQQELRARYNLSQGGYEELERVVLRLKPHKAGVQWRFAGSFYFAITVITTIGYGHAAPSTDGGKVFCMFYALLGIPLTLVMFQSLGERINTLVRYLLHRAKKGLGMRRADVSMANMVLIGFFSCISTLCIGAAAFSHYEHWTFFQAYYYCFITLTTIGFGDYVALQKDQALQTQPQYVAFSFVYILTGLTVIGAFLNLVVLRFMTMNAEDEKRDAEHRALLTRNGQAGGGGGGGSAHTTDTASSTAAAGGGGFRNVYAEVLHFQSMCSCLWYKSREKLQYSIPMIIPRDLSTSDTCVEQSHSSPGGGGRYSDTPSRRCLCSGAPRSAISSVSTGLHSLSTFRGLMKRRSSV
KCNK9 block: blocks the human KCNK9 two-pore domain potassium channel; Q9NPC2; HEK293 KCNK9, FluxOR thallium flux fluorescence; stronger effect = lower value; B-score at 10 µM; actives 1.2% (n = 310,000);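 active = ratio B-score over 3 SD below the library mean, with starting fluorescence within 5 SD of its mean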;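 also: negative B-score means less thallium flux so channel inhibition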
Kir21 inh: blocks the mouse Kir2.1 inward-rectifier potassium channel; AID 1672; B-score at 10 µM; HEK293-Kir2.1, FluxOR thallium flux fluorescence; stronger effect = lower value; actives 0.85% (n = 310,000);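 active = fluorescence ratio B-score at or below minus 3 SD of library scores, with starting-brightness B-score within 2 SD, cut at about -4.2 in these data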;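 also: channel flux triggered by added potassium and thallium sulfate stimulus; B-score of peak minus minimum fluorescence over baseline after thallium stimulus; more negative B-score means stronger Kir2.1 block with less thallium influx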
hERG rescue: compounds protecting human hERG from proarrhythmic drug block | Q12809 | CHO-hERG, FluxOR thallium flux, dofetilide IC70 present | activation (rescue from dofetilide block), less the hit threshold, % at 10 µM | actives 0.51% (n = 310,000) | AID 1511;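 active = activation above the mean of controls blocked by dofetilide plus 5 SD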;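 also: thallium influx through hERG after potassium depolarization seen as dye fluorescence rise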
KCNK9 inh conf: human KCNK9 inhibitor confirmation; shares compounds with KCNK9 block; HEK293 KCNK9 cells, FluxOR thallium flux fluorescence; inhibition, % at 10 µM; actives 43% (n = 4,900); AID 492992;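 active = thallium signal inhibited by more than 5 SD of the compound-free buffer control wells, on both duplicate plates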
Kir2-1 spec: mouse Kir2.1 off-target activity of KCNK9 modulators; shares compounds with KCNK9 block; Kir2.1 cells, FluxOR thallium flux fluorescence; inhibition, % at 10 µM; actives 4% (n = 4,900); AID 492993;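 active = thallium signal drop more than 5 SD beyond the mean of the no-compound control wells, seen in both duplicate plates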;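 also: signal is fluorescence rise after thallium addition divided by baseline fluorescence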
KCNK9 uninduced: second check of KCNK9 modulator effects in non-induced HEK293 cells. shares compounds with KCNK9 block. FluxOR thallium flux. inhibition, % at 10 µM. actives 40% (n = 4,900);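 active = thallium signal drop beyond 5 SD of the untreated control mean, on both duplicate plates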
Numbers stand for hits; i = inactive; nt = not tested or not shown.

SMILES	KCNQ1 inh	KCNQ1 pot	KCNK3 block	KCNK9 block	Kir21 inh	hERG rescue	KCNK9 inh conf	Kir2-1 spec	KCNK9 uninduced
CCCCc1cc(=O)oc2cc(OCC(=O)NC3CCN(Cc4ccccc4)CC3)ccc12	i	i	i	i	i	i	nt	nt	nt
O=C(CSc1nc2c(cnn2-c2ccccc2)c(=O)[nH]1)N1N=C(c2cccs2)CC1c1ccc(F)cc1 (configuration not stated)	i	i	i	-13.8	i	i	i	i	i
CCOC(=O)C1CCCN(CC(O)COCc2ccccc2OC)C1 (configuration not stated)	i	i	i	i	i	i	i	i	i
CCOC(=O)c1cnn(-c2ccccc2)c1-n1cccc1C(=O)C(=O)Nc1ccccc1C(F)(F)F	i	i	i	-13.5	i	i	43.0%	i	54.0%
O=C/C(=C\Nc1ccccn1)c1nc2ccccc2o1	i	i	i	i	i	i	nt	nt	nt
Cn1nc(C(F)(F)F)c(-c2ccc(Br)cc2)c1NC(=O)c1nccnc1C(=O)O	i	i	i	i	i	i	nt	nt	nt
Cc1cccc(NC(=O)c2ccc(Cl)c(S(=O)(=O)N3CCCCC3)c2)n1	i	i	i	i	i	i	i	i	24%
COC(=O)C1=NN(C(=O)c2cccc(Br)c2)C(O)(c2ccc(Cl)cc2)C1 (configuration not stated)	i	82	i	i	i	59.5	i	i	i
Cc1nn(Cc2ccc(C(=O)N/N=C/c3ccncc3)o2)c(C)c1Cl	i	i	i	i	i	i	nt	nt	nt
Cc1cc(C(=O)Nc2c(F)c(F)c(F)c(F)c2F)n(-c2ccccc2)n1	i	i	i	i	i	i	nt	nt	nt
CC(C)(C)n1nnnc1C(c1ccc(F)cc1)N(Cc1ccc(F)cc1)Cc1ccco1 (configuration not stated)	7	i	i	-15	i	i	72%	i	40%
CN(C(=O)COC(=O)c1ccccc1SCC(=O)N1CCCC1)C1(C#N)CCCCC1	nt	nt	i	nt	nt	nt	nt	nt	nt
CCCOc1ccc(C(=O)N/N=C/c2c[nH]c3ccc(Br)cc23)cc1	i	i	i	i	i	i	nt	nt	nt
O=C(Nc1ccccc1-c1nnc(SCc2ccccc2)o1)c1ccccc1	i	i	i	i	i	i	i	i	i
COc1ccc(NC(=O)C2CCN(C(=O)Cc3ccccc3)CC2)c(OC)c1	i	i	i	i	i	i	nt	nt	nt
Cc1noc(NS(=O)(=O)c2ccc(NC(=O)c3nn(-c4ccccc4)ccc3=O)cc2)c1C	i	i	i	i	i	i	nt	nt	nt
CSc1nc(C(=O)N2CCc3c([nH]c4ccccc34)C2c2ccccn2)cs1 (configuration not stated)	i	i	i	-9.7	i	i	49%	i	29%
CCC(C)n1c(SCc2ccc([N+](=O)[O-])cc2)nc2ccsc2c1=O (configuration not stated)	i	i	i	-13	i	i	69%	i	44%
Cc1ccc(NC(=O)C(=O)NCc2ccc(/C=C(/C#N)C(=O)NCc3cccnc3)o2)cc1C	i	i	i	i	i	i	nt	nt	nt
O=c1c(CN2CCN(c3cccc(Cl)c3)CC2)coc2c(Cl)cc(Cl)cc12	i	i	i	i	i	i	i	i	i
CCOC(=O)Cn1c(S(=O)(=O)Cc2cccc(F)c2)nc(-c2ccccc2)c1-c1ccccc1	i	i	i	-11	i	i	50%	i	30%
CC(C)CC(=O)Nc1ccc2oc(-c3ccncc3)nc2c1	i	i	i	i	i	i	nt	nt	nt
CCOC(=O)Cn1c(S(=O)(=O)Cc2ccc(F)cc2)nc(-c2ccccc2)c1-c1ccccc1	i	i	i	-9.1	i	i	34%	i	39%
Cc1ccc2oc3nc(C)c(C(=O)Nc4cccc(C(F)(F)F)c4)cc3c(=O)c2c1	i	i	i	i	i	i	nt	nt	nt
CCSc1nc(N2CCCCC2)c2c(c1C#N)CCCC2	i	i	i	-12	i	i	57%	i	46%
SMILES	KCNQ1 inh	KCNQ1 pot	KCNK3 block	KCNK9 block	Kir21 inh	hERG rescue	KCNK9 inh conf	Kir2-1 spec	KCNK9 uninduced
Cc1ccc(C(=O)NC(C)C2CC3CCC2C3)c(C)c1 (configuration not stated)	i	i	i	i	i	i	nt	nt	nt
COC(=O)COc1ccc2c(c1)O/C(=C\c1ccco1)C2=O	i	i	i	i	i	i	nt	nt	nt
CC(C)n1nc(C(=O)Nc2nnc(SCc3c(Cl)cccc3Cl)s2)c2ccccc2c1=O	i	i	i	i	i	i	i	i	i
CCCn1cc(CN2CCCC(C(=O)c3cccc(OC(C)C)c3)C2)c(C)n1 (configuration not stated)	i	i	i	i	i	i	i	i	i
Cc1cccc([N+](=O)[O-])c1NC(=O)CN(Cc1ccccc1)Cc1ccccc1	i	i	i	-8.8	i	i	30%	i	37%
COc1ccc(CN(Cc2cccn2C)S(=O)(=O)c2cccc(C(F)(F)F)c2)cc1	6	i	i	-8.8	i	i	46%	i	34%
O=C(NCC1COc2ccccc2O1)C1C2C=CC3(CN(Cc4ccccc4Cl)C(=O)C13)O2 (configuration not stated)	i	i	i	i	i	i	nt	nt	nt
O=C(c1ccccc1)c1ccc2cc(O)ccc2c1	i	i	i	i	i	i	i	i	i
COC(=O)CNC(c1ccccc1)c1cc(Br)ccc1NC(=O)CNC(=O)OCc1ccccc1 (configuration not stated)	i	i	i	-15	i	i	64%	i	32%
Cc1c(C(=O)O)cnc2c([N+](=O)[O-])cnn12	i	i	i	i	i	i	nt	nt	nt
CCN(CC)CCNC(=S)NC(=O)c1cn(-c2ccccc2)nc1-c1ccc(OC)cc1	i	i	i	i	i	i	nt	nt	nt
COc1cc(OC)c(OC)cc1/C=C1/Cc2ccccc2C1=O	i	i	i	i	i	i	nt	nt	nt
Cc1cc(C)cc(C(=O)Nc2ccc(NC(=O)c3cccs3)cc2)c1	i	i	i	i	i	i	nt	nt	nt
C#Cc1ccc([C@H]2C=C(C(=O)NCc3ccccc3)O[C@@H](OCc3ccc(CO)cc3)C2)cc1	i	i	i	i	i	i	i	i	i
CCOc1ccc(Cl)cc1S(=O)(=O)N1CCC(C(=O)NCC2CCCO2)CC1 (configuration not stated)	i	i	i	i	i	i	nt	nt	nt
O=C(CCl)Nc1cc(S(=O)(=O)N2CCCCCC2)ccc1Cl	i	i	i	i	i	i	nt	nt	nt
CCOC(CCn1c(SCc2cccc([N+](=O)[O-])c2)nc2ccccc2c1=O)OCC	i	i	i	-15	i	i	68%	i	45%
CC(=O)c1cccc(NC(=O)CN2CCc3cc4c(cc3C2C)OCCCO4)c1 (configuration not stated)	i	i	i	i	i	i	i	i	i
COc1ccc(OCC(=O)N(C)CC2COc3ccccc3O2)cc1 (configuration not stated)	nt	nt	i	nt	nt	nt	nt	nt	nt
COC(=O)c1nn(-c2ccccc2)c(Cl)c1/C=N/O	i	i	i	i	i	i	nt	nt	nt
Clc1ccc(CN2CCN(c3ncnc4scc(-c5cccs5)c34)CC2)cc1	7	i	i	-13	i	i	34%	i	i

Assay outcomes (PubChem BioAssay)
